pIC50: −log10 of the molar value. In brackets after ≈: the same amount, converted by molar mass.
How the values were obtained:
A549 = test: Cytotoxicity against human A549 cells by tetrazolium salt based quantitative colorimetric assay; assay type: functional, cell-based
DU-145 = test: Cytotoxicity against human DU145 cells by tetrazolium salt based quantitative colorimetric assay; assay type: functional, cell-based
HeLa = test: Cytotoxicity against human HeLa cells by tetrazolium salt based quantitative colorimetric assay; assay type: functional, cell-based
HepG2 = test: Cytotoxicity against human HepG2 cells by tetrazolium salt based quantitative colorimetric assay; assay type: functional, cell-based
[1] = Cytotoxicity against human HuH7 cells by tetrazolium salt based quantitative colorimetric assay; assay type: functional, cell-based; conditions: Huh-7
[2] = Cytotoxicity against human L02 cells by tetrazolium salt based quantitative colorimetric assay; assay type: functional, cell-based
[3] = Cytotoxicity against mouse LM3 cells by tetrazolium salt based quantitative colorimetric assay; assay type: functional, cell-based
MCF7 = test: Cytotoxicity against human MCF7 cells by tetrazolium salt based quantitative colorimetric assay; assay type: functional, cell-based
NCI-H446 = test: Cytotoxicity against human NCI-H446 cells by tetrazolium salt based quantitative colorimetric assay; assay type: functional, cell-based
[4] = Cytotoxicity against human SGC7901 cells by tetrazolium salt based quantitative colorimetric assay; assay type: functional, cell-based; conditions: SGC-7901
SW1990 = test: Cytotoxicity against human SW1990 cells by tetrazolium salt based quantitative colorimetric assay; assay type: functional, cell-based
SW480 = test: Cytotoxicity against human SW480 cells by tetrazolium salt based quantitative colorimetric assay; assay type: functional, cell-based
U-251 = test: Cytotoxicity against human U251 cells by tetrazolium salt based quantitative colorimetric assay; assay type: functional, cell-based
Vibrio parahaemolyticus = test: Antimicrobial activity against Vibrio parahaemolyticus QDIO-8 by XTT assay; assay type: functional
Outline: (§1)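 Bacterial panel of two human-pathogenic and seven aquacultural strains, run by a previously described method. Chloramphenicol served as the positive control against bacteria.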

Gaeumannomyces graminis = test: Antimicrobial activity against Gaeumannomyces graminis QDAU-3 by XTT assay; assay type: functional
Outline: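 Plant-pathogenic fungus strain QDAU-3 was obtained from Qingdao Agricultural University and tested by a previously described method. Amphotericin B was the positive control against fungi.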

Artemia salina = test: Cytotoxicity in brine shrimp; assay type: functional; conditions: read-out: LD50 (the source's name)
Staphylococcus aureus = test: Antimicrobial activity against Staphylococcus aureus EMBLC-2 by XTT assay; assay type: functional; outline: as §1
Aeromonas hydrophila = test: Antimicrobial activity against Aeromonas hydrophila QDIO-1 by XTT assay; assay type: functional; outline: as §1
Vibrio harveyi = test: Antimicrobial activity against Vibrio harveyi QDIO-7 by XTT assay; assay type: functional; outline: as §1

C=C(C)[C@H]1[C@H](OC(C)=O)C[C@H](C)[C@@]12CC=C(C)[C@@H](O)C2
pIC50 (A549): < 5.00
pIC50 (DU-145): < 5.00
pIC50 (HeLa): < 5.00
pIC50 (HepG2): < 5.00
pIC50 [1]: < 5.00
pIC50 [2]: < 5.00
pIC50 [3]: < 5.00
pIC50 (MCF7): < 5.00
pIC50 (NCI-H446): < 5.00
pIC50 [4]: < 5.00
pIC50 (SW1990): < 5.00
pIC50 (SW480): < 5.00
pIC50 (U-251): < 5.00

C=C(C)[C@H]1[C@H](OC(C)=O)C[C@H](C)[C@@]12CC=C(CO)[C@@H](O)C2
pIC50 (A549): < 5.00
pIC50 (DU-145): < 5.00
pIC50 (HeLa): < 5.00
pIC50 (HepG2): < 5.00
pIC50 [1]: < 5.00
pIC50 [2]: < 5.00
pIC50 [3]: < 5.00
pIC50 (MCF7): < 5.00
pIC50 (NCI-H446): 5.30
pIC50 [4]: < 5.00
pIC50 (SW1990): < 5.00
pIC50 (SW480): < 5.00
pIC50 (U-251): < 5.00

COc1ccc([C@@H]2SS[C@@]34C[C@]5(O)[C@H](Cl)C=C[C@@H](O)[C@@H]5ON3C(=O)[C@@H]2N(C)C4=O)c(O)c1OC
MIC (Vibrio parahaemolyticus): 8 µg/mL (≈ 15.1 µM)
MIC (Gaeumannomyces graminis): 16 µg/mL (≈ 30.1 µM)
pIC50 (A549): < 5.00
pIC50 (DU-145): < 5.00
pIC50 (HeLa): < 5.00
pIC50 (HepG2): < 5.00
pIC50 [1]: < 5.00
pIC50 [2]: < 5.00
pIC50 [3]: < 5.00
pIC50 (MCF7): < 5.00
pIC50 (NCI-H446): < 5.00
pIC50 [4]: < 5.00
pIC50 (SW1990): < 5.00
pIC50 (SW480): < 5.00
pIC50 (U-251): < 5.00
LC50 (Artemia salina): 4.8 µM
MIC (Staphylococcus aureus): 8 µg/mL (≈ 15.1 µM)
MIC (Aeromonas hydrophila): 8 µg/mL (≈ 15.1 µM)
MIC (Vibrio harveyi): 32 µg/mL (≈ 60.3 µM)

COc1cc2c(c(OC)c1OC)-c1ccc(OC)c(=O)cc1[C@@H](NC(C)=O)CC2 [COLCHICINE]
LC50 (Artemia salina): 8.1 µM

COc1ccc([C@@H]2SS[C@@]34C[C@]5(O)[C@H](O)C=C[C@@H](O)[C@@H]5ON3C(=O)[C@@H]2N(C)C4=O)c(O)c1OC
pIC50 (A549): < 5.00
pIC50 (DU-145): < 5.00
pIC50 (HeLa): < 5.00
pIC50 (HepG2): < 5.00
pIC50 [1]: < 5.00
pIC50 [2]: < 5.00
pIC50 [3]: < 5.00
pIC50 (MCF7): < 5.00
pIC50 (NCI-H446): < 5.00
pIC50 [4]: < 5.00
pIC50 (SW1990): < 5.00
pIC50 (SW480): < 5.00
pIC50 (U-251): < 5.00
MIC (Staphylococcus aureus): 64 µg/mL (≈ 125 µM)
